The nature of data set [1]: Drug uptake in mouse shaved skin at 10 mg/kg, po after 6 hrs. The class given is ADME, organism-based, Zone of skin. Also noted: dose 10 mg/kg, route oral. The note with it: read-out: Drug uptake. The gist of the method:
(§1)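 Tissue distribution study. Mice (n = 2) given 10 mg/kg orally; liver, plasma, shaved skin and Harderian gland concentrations measured 6 h post dose.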

Data set [2] in a line: Drug uptake in mouse liver at 0.4 mg/kg, po after 3 hrs. The class given is ADME, organism-based. The arrangement: dose 0.4 mg/kg, route oral. The following applies: read-out: Drug uptake. The gist of the method:
(§2)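 Mouse liver pharmacodynamic model. Mice (n = 5) on high-carbohydrate diet, dosed orally; [1-14C]-stearic acid tracer given intravenously. Liver lipid 14C-oleic/14C-stearic ratio (SCD activity index) and liver drug concentration determined 3 h post dose. % inhibition is relative to vehicle-treated animals.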

The test system of data set [3] is Mus musculus. Nature of the data set: Inhibition of SCD1 in mouse liver assessed as reduction in conversion of [14C]stearic acid to [14C]oleic acid at 2 mg/kg, po measured after 3 hrs. Format: functional. The gist of the method: as §2
The nature of data set [4]: Drug uptake in mouse plasma at 10 mg/kg, po after 6 hrs. The arrangement: dose 10 mg/kg, route oral. Format: ADME, organism-based. The gist of the method: as §1
Data set [5] can be described thus: Drug uptake in mouse liver at 2 mg/kg, po measured after 3 hrs. Format: ADME, organism-based. The arrangement: dose 2 mg/kg, route oral. The note with it: read-out: Drug uptake. The method in brief:
as §2

Data set [6] is described as follows: Drug uptake in mouse harderian glands at 10 mg/kg, po after 6 hrs. Format: ADME, organism-based, Harderian gland. The arrangement: dose 10 mg/kg, route oral. The following applies: read-out: Drug uptake. The gist of the method: as §1
In data set [7] the test system is Mus musculus. Nature of the data set: Inhibition of SCD1 in mouse liver assessed as reduction in conversion of [14C]stearic acid to [14C]oleic acid after at 0.4 mg/kg, po after 3 hrs. The class given is functional. The method in brief: as §2
The nature of data set [8]: Drug uptake in mouse liver at 10 mg/kg, po after 6 hrs. The note with it: read-out: Drug uptake. The class given is ADME, organism-based. Also noted: dose 10 mg/kg, route oral. The method in brief: as §1
The target in data set [9] is T1, Acyl-CoA desaturase 1 (Rattus norvegicus, UniProt P07308).
T1 sequence (P07308 whole entry): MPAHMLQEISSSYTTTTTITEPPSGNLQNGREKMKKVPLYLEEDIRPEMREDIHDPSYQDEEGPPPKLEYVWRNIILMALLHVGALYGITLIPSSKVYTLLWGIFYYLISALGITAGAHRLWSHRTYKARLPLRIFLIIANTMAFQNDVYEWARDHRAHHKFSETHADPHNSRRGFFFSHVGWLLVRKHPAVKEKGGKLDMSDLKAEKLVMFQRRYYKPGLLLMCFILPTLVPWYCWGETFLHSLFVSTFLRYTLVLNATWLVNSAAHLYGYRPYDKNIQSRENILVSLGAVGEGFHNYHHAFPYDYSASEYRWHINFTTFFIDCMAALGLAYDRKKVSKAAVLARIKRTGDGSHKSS
Nature of the data set: Inhibition of rat liver microsome SCD1. The method in brief:
(§3)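 IC50s are the average of at least two independent titrations.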

Data set [10] has as its target T2, Stearoyl-CoA desaturase (Homo sapiens, UniProt O00767).
T2 sequence (O00767 whole entry): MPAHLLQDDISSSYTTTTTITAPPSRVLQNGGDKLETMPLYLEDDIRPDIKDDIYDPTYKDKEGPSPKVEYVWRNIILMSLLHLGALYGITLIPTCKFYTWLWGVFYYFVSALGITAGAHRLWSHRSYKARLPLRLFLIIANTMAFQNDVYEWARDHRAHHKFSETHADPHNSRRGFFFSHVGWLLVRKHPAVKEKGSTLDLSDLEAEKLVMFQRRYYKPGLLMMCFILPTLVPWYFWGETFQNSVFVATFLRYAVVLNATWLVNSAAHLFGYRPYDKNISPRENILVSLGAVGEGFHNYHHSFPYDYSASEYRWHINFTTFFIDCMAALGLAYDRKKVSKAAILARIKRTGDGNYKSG
Nature of the data set: Inhibition of SCD1 in OATP-deficient human HepG2 cells by whole cell assay. The class given is cell-based.

In data set [11] the target is T1, Acyl-CoA desaturase 1. Nature of the data set: Inhibition of SCD1 in rat hepatocytes expressing OATP. Format: cell-based, Hepatocyte. The method in brief: as §3
Data set [12] has as its target Acyl-CoA (8-3)-desaturase (Homo sapiens, UniProt O60427). Briefly: Inhibition of delta-5 desaturase expressed in HepG2 cells. The class given is cell-based.
Data set [13] can be described thus: Stability in mouse hepatocytes assessed as compound remaining after 2 hrs. Format: ADME, cell-based, Hepatocyte. The following applies: read-out: Stability. The method in brief:
(§4)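 Fresh mouse or rat hepatocytes, 2 million cells/mL in Krebs-Henseleit buffer, incubated at 37 °C for 2 h under 95% O2/5% CO2. Parent compound remaining measured.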

Data set [14] in a line: Oral bioavailability in C57BL/6 mouse at 10 mg/kg. The class given is ADME, organism-based, C57BL6. The note with it: in vivo. The method in brief: (§5)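 C57BL6 mice dosed orally at 10 mg/kg in 0.5% methocel; plasma PK followed over 0–6 h, giving oral bioavailability (F) and AUC0–6h.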
Data set [15] is described as follows: Stability in rat hepatocytes assessed as compound remaining after 2 hrs. Format: ADME, cell-based, Hepatocyte. The following applies: read-out: Stability. The gist of the method:
as §4

Data set [16] addresses T2, Stearoyl-CoA desaturase. Briefly: Inhibition of human SCD1.
A short description of data set [17]: Drug uptake in mouse liver at 60 mg/kg, po measured after 3 hrs. The class given is ADME, organism-based. Also noted: dose 60 mg/kg, route oral. The following applies: read-out: Drug uptake. The gist of the method: as §2
The next data set addresses T3, Acyl-CoA 6-desaturase (Homo sapiens, UniProt O95864).
T3 sequence (O95864 whole entry): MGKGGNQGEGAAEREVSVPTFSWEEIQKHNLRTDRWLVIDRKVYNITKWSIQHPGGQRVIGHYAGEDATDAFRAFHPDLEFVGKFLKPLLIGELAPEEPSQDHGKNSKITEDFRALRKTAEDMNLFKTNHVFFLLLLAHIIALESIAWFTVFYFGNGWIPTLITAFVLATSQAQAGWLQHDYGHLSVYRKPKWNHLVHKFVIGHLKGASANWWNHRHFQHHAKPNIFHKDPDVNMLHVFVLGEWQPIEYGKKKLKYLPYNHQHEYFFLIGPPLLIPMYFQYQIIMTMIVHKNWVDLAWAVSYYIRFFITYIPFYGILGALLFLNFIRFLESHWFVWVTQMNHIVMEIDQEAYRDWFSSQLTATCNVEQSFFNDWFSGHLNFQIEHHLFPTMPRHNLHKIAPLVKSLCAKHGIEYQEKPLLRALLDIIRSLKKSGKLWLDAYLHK
Nature of the data set: Inhibition of delta-6 desaturase expressed in HepG2 cells. Format: cell-based.

For data set [18], the system named is Mus musculus. Briefly: Inhibition of SCD1 in mouse liver assessed as reduction in conversion of [14C]stearic acid to [14C]oleic acid at 60 mg/kg, po measured after 3 hrs. Format: functional. The method in brief:
as §2

Data set [19] can be described thus: AUC (0 to 6 hrs) in C57BL/6 mouse at 10 mg/kg, po. The note with it: plasma. Also noted: time < 6 hr, dose 10 mg/kg, route oral. Format: ADME, organism-based, C57BL6. The gist of the method:
as §5

Data set [20] concerns the target Acyl-CoA desaturase 1 (Mus musculus) (UniProt P13516). Briefly: Inhibition of SCD1 in mouse SCD1 enzyme assay.
The test system of data set [21] is Mus musculus. Briefly: Inhibition of SCD1 in mouse liver assessed as reduction in conversion of [14C]stearic acid to [14C]oleic acid after at 10 mg/kg, po after 3 hrs. Format: functional. The gist of the method:
as §2

Data set [22] is described as follows: Drug uptake in mouse liver at 10 mg/kg, po after 3 hrs. Also noted: dose 10 mg/kg, route oral. The note with it: read-out: Drug uptake. Format: ADME, organism-based. The method in brief: as §2

As usually defined, the inhibition in vivo is how much of the control response was suppressed. In general, pIC50 refers to the IC50 on a negative log10 scale, so that one unit is a factor of ten. Lower therefore signals a large IC50. A word on the bioavailability: it is dose-corrected exposure relative to a reference, in per cent. A higher bioavailability goes with good availability. The term AUC(0-t) denotes the area under the concentration-time curve up to a stated or last time point. High values mean more exposure, low ones less exposure.

SMILES strings stand for the structures. pIC50: −log10 of the molar value. Where only a bound is given, the exact number is not on record here.

Acyl-CoA (8-3)-desaturase, sequence (O60427 whole entry): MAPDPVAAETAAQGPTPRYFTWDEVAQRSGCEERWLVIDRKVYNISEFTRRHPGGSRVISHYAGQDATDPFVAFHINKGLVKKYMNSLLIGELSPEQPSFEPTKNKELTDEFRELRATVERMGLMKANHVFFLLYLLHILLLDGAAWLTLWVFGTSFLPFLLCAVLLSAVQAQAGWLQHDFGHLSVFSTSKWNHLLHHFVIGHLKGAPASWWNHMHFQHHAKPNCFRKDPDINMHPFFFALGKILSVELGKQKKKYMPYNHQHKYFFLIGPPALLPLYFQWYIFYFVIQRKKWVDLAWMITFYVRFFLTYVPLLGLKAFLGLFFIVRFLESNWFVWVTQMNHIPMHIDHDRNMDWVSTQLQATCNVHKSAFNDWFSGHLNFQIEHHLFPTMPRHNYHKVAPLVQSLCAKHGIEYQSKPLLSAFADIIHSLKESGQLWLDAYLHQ

In the case of `O=C(O)Cn1nnc(-c2cc(N3CCC(Oc4cc(F)ccc4Br)CC3)no2)n1` [MK-8245], the concentration at 6 h amounted to 70 nM in data set [1], 30 nM in [4], 130 nM in data set [6] and 2700 nM in data set [8]. In addition, the concentration at 3 h in [2] came out at 1600 nM; in data set [5], 4900 nM. Moreover, the inhibition in vivo at 2 mg/kg in the data set on Mus musculus [3] was determined as 89%. In addition, in the data set on Mus musculus [7], the inhibition in vivo at 0.4 mg/kg is 49%.
As to `Cc1nc(OCCCOc2cc(F)ccc2Br)sc1-c1nnn(CC(=O)O)n1`, the pIC50 at Acyl-CoA desaturase 1 [9] was 7.66; on Stearoyl-CoA desaturase [10], 4.69; against Acyl-CoA desaturase 1 [11] it was 6.02.
Take `O=C(O)Cn1nnc(-c2cc(OCCCCOc3cc(F)ccc3Br)no2)n1`: the pIC50 at Acyl-CoA desaturase 1 [9] was 6.61; against Stearoyl-CoA desaturase [10], less than 4.40.
With `O=C(O)Cn1nnc(-c2cc(OCCOCc3cc(F)ccc3Br)no2)n1`, the pIC50 is 6.52 at Acyl-CoA desaturase 1 [9] and less than 4.00 against Stearoyl-CoA desaturase [10].
`O=C(O)Cn1nnc(-c2cc(OCCCOc3cc(F)ccc3Br)no2)n1`: the negative logarithm of the IC50 (pIC50) in data set [12] was less than 4.70; on Stearoyl-CoA desaturase [16] it was 7.39; against Acyl-CoA 6-desaturase, less than 4.70; at Acyl-CoA desaturase 1 [9], 7.89; against Stearoyl-CoA desaturase [10], 5.11; in data set [20], 8.00. Besides, at Acyl-CoA desaturase 1 [11], the pIC50 is 6.67. In addition, the values for the remaining at 2 h in [13] and in data set [15] were 75% and 55%, respectively. Moreover, the bioavailability in [14] is 10%. Also, in [17], the concentration at 3 h was found to be 7800 nM. Besides, the inhibition in vivo at 60 mg/kg in the data set on Mus musculus [18] came out at 85%. Also, the concentration at 6 h in data set [8] was found to be 230 nM. For the same compound, in data set [19], the AUC(0-t) at 6 h was 1 µM·h.
`O=C(O)Cn1nnc(-c2cnc(OCCCOc3cc(OC(F)(F)F)ccc3Br)s2)n1`: the inhibition in vivo at 10 mg/kg with Mus musculus [21] is 91%. For the same compound, the concentration at 6 h was 300 nM in [1], 770 nM in data set [4], 1850 nM in data set [6] and 13700 nM in data set [8]. Further, the pIC50 at Acyl-CoA desaturase 1 [9] was 8.70; at Stearoyl-CoA desaturase [10], 6.01; against Acyl-CoA desaturase 1 [11], 7.04. Moreover, in the data set on Mus musculus [3], the inhibition in vivo at 2 mg/kg was 81%. Moreover, the concentration at 3 h in [22] is 18300 nM; in data set [5], 4200 nM.
Turning to `O=C(O)Cn1nnc(-c2cnc(OCCCOc3cc(F)ccc3Br)s2)n1`, the inhibition in vivo at 10 mg/kg in the data set on Mus musculus [21] worked out at 79%. For the same compound, the bioavailability in [14] is 32%. The remaining at 2 h in data set [15] came to 94%. For the same compound, the concentration at 6 h in data set [1] worked out at 240 nM; in data set [4] it was 1080 nM; in [6] it was 590 nM; in data set [8], 8070 nM. The pIC50 was 8.30 against Acyl-CoA desaturase 1 [9], 5.41 against Stearoyl-CoA desaturase [10] and 6.75 on Acyl-CoA desaturase 1 [11]. The inhibition in vivo at 2 mg/kg in the data set on Mus musculus [3] was found to be 49%. The concentration at 3 h in data set [22] was 28600 nM; in data set [5], 7600 nM. Moreover, the AUC(0-t) at 6 h in data set [19] was determined as 11.4 µM·h.
Consider `O=C(O)Cn1nnc(-c2nnc(OCCCOc3cc(F)ccc3Br)s2)n1`, for which the figures for the negative logarithm of the IC50 (pIC50) on Acyl-CoA desaturase 1 [9] and at Stearoyl-CoA desaturase [10] were 7.59 and less than 4.22, respectively.
For the compound `O=C(O)Cn1nnc(-c2cc(OCCOc3cc(F)ccc3Br)no2)n1`, the pIC50 against Acyl-CoA desaturase 1 [9] was 6.65; against Stearoyl-CoA desaturase [10] it was less than 4.40.

For the origin of these results see ChEMBL document CHEMBL1949632, “Discovery of potent and liver-selective stearoyl-CoA desaturase (SCD) inhibitors in an acyclic linker series” (Bioorg Med Chem Lett, 2012).
